Measurements as given in ChEMBL document CHEMBL4270599, “Synthesis of a 3'-C-ethynyl-β-d-ribofuranose purine nucleoside library: Discovery of C7-deazapurine analogs as potent antiproliferative nucleosides” (Eur J Med Chem, 2018).
pIC50: −log10 of the molar value.

Tests used:
HUVEC = assay: Antiproliferative activity against HUVEC cells after 4 days by Coulter counter method; assay type: cell-based; settings: Homo sapiens, 96 h
Method in brief: (§1)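 Primary HUVEC, primary HMVEC-d and the HMEC-1 line seeded at 20,000 cells/well in gelatin-coated plates in EC growth medium (EGM2). After overnight incubation, 5-fold compound dilutions added. Cells proliferated four days with compound, then trypsinized and counted by Coulter counter to derive IC₅₀.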

MCF7 = assay: Growth inhibition of human MCF7 cells assessed as cell growth at 10^-7 M incubated for 48 hrs by sulforhodamine B assay relative to control; assay type: functional; settings: MCF7, 48 h, read-out: Activity
UO-31 [1] = assay: Growth inhibition of human UO31 cells assessed as cell growth at 10^-6 M incubated for 48 hrs by sulforhodamine B assay relative to control; assay type: functional; settings: UO-31, 48 h, read-out: Activity
HT-29 [2] = assay: Growth inhibition of human HT-29 cells assessed as cell growth at 10^-4 M incubated for 48 hrs by sulforhodamine B assay relative to control; assay type: functional; settings: HT-29, 48 h, read-out: Activity
HCT-116 = assay: Cytotoxicity against human HCT116 cells after 48 hrs by SRB assay; assay type: functional; settings: HCT-116, 48 h
TK-10 = assay: Growth inhibition of human TK10 cells assessed as cell growth at 10^-7 M incubated for 48 hrs by sulforhodamine B assay relative to control; assay type: functional; settings: TK-10, 48 h, read-out: Activity
ACHN [3] = assay: Growth inhibition of human ACHN cells assessed as cell growth at 10^-6 M incubated for 48 hrs by sulforhodamine B assay relative to control; assay type: functional; settings: read-out: Activity
ACHN [4] = assay: Growth inhibition of human ACHN cells assessed as cell growth at 10^-8 M incubated for 48 hrs by sulforhodamine B assay relative to control; assay type: functional; settings: read-out: Activity
SW-620 [5] = assay: Growth inhibition of human SW620 cells assessed as cell growth at 10^-4 M incubated for 48 hrs by sulforhodamine B assay relative to control; assay type: functional; settings: SW-620, 48 h, read-out: Activity
CCRF-CEM [6] = assay: Antiproliferative activity against human CEM cells after 72 hrs by Coulter counter method; assay type: functional, cell-based
Method in brief: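 Cell count assay in 96-well microtiter plates; (5–7.5) × 10⁴ tumor cells per well plus test compound. Cells proliferated at 37 °C in humidified CO₂-controlled atmosphere, 48 h for murine leukemia L1210, 72 h for human lymphocytic CEM and cervix carcinoma HeLa. Counted by Coulter counter; IC₅₀ is the concentration that inhibits proliferation by 50%.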

CCRF-CEM [7] = assay: Growth inhibition of human CCRF-CEM cells assessed as cell growth at 10^-5 M incubated for 48 hrs by sulforhodamine B assay relative to control; assay type: functional; settings: read-out: Activity
MOLT-4 = assay: Growth inhibition of human MOLT4 cells assessed as cell growth at 10^-6 M incubated for 48 hrs by sulforhodamine B assay relative to control; assay type: functional; settings: MOLT-4, 48 h, read-out: Activity
[8] = Antiproliferative activity against HMVEC-d cells after 4 days by Coulter counter method; assay type: cell-based; settings: Homo sapiens, 96 h; method in brief: as §1
Malme-3M = assay: Cytotoxicity against human MALME-3M cells after 48 hrs by SRB assay; assay type: functional
HT-29 [9] = assay: Cytotoxicity against human HT-29 cells after 48 hrs by SRB assay; assay type: functional; settings: HT-29, 48 h
HOP-62 = assay: Growth inhibition of human HOP62 cells assessed as cell growth at 10^-8 M incubated for 48 hrs by sulforhodamine B assay relative to control; assay type: functional; settings: HOP-62, 48 h, read-out: Activity
SF-539 = assay: Cytotoxicity against human SF539 cells after 48 hrs by SRB assay; assay type: functional; settings: SF-539, 48 h
HT-29 [10] = assay: Growth inhibition of human HT-29 cells assessed as cell growth at 10^-6 M incubated for 48 hrs by sulforhodamine B assay relative to control; assay type: functional; settings: HT-29, 48 h, read-out: Activity
ACHN [11] = assay: Cytotoxicity against human ACHN cells after 48 hrs by SRB assay; assay type: functional
SW-620 [12] = assay: Growth inhibition of human SW620 cells assessed as cell growth at 10^-8 M incubated for 48 hrs by sulforhodamine B assay relative to control; assay type: functional; settings: SW-620, 48 h, read-out: Activity
M14 = assay: Growth inhibition of human M14 cells assessed as cell growth at 10^-8 M incubated for 48 hrs by sulforhodamine B assay relative to control; assay type: functional; settings: M14, 48 h, read-out: Activity
NCI-H522 = assay: Cytotoxicity against human NCI-H522 cells after 48 hrs by SRB assay; assay type: functional; settings: NCI-H522, 48 h
SK-MEL-28 = assay: Growth inhibition of human SK-MEL-28 cells assessed as cell growth at 10^-6 M incubated for 48 hrs by sulforhodamine B assay relative to control; assay type: functional; settings: SK-MEL-28, 48 h, read-out: Activity
UO-31 [13] = assay: Growth inhibition of human UO31 cells assessed as cell growth at 10^-7 M incubated for 48 hrs by sulforhodamine B assay relative to control; assay type: functional; settings: UO-31, 48 h, read-out: Activity
IGROV-1 = assay: Growth inhibition of human IGROV1 cells assessed as cell growth at 10^-4 M incubated for 48 hrs by sulforhodamine B assay relative to control; assay type: functional; settings: IGROV-1, 48 h, read-out: Activity
RXF 393 = assay: Growth inhibition of human RXF393 cells assessed as cell growth at 10^-6 M incubated for 48 hrs by sulforhodamine B assay relative to control; assay type: functional; settings: RXF 393, 48 h, read-out: Activity
UACC-257 = assay: Growth inhibition of human UACC257 cells assessed as cell growth at 10^-8 M incubated for 48 hrs by sulforhodamine B assay relative to control; assay type: functional; settings: UACC-257, 48 h, read-out: Activity
UACC-62 = assay: Cytotoxicity against human UACC62 cells after 48 hrs by SRB assay; assay type: functional; settings: UACC-62, 48 h
HCT-15 = assay: Growth inhibition of human HCT15 cells assessed as cell growth at 10^-8 M incubated for 48 hrs by sulforhodamine B assay relative to control; assay type: functional; settings: HCT-15, 48 h, read-out: Activity
K562 = assay: Growth inhibition of human K562 cells assessed as cell growth at 10^-6 M incubated for 48 hrs by sulforhodamine B assay relative to control; assay type: functional; settings: K562, 48 h, read-out: Activity
RPMI-8226 = assay: Growth inhibition of human RPMI8226 cells assessed as cell growth at 10^-7 M incubated for 48 hrs by sulforhodamine B assay relative to control; assay type: functional; settings: RPMI-8226, 48 h, read-out: Activity
[14] = read-out: LC50 (the source's name)
[15] = read-out: pLC50 (the source's name) (converted)

Question: With `C#C[C@@]1(O)[C@@H](CO)O[C@@H](n2cc(F)c3c(N)ncnc32)[C@@H]1O` as the compound, how does the pIC50 (HUVEC) read?
Answer: The pIC50 was 7.17.

Question: What about the growth at 0.1 µM (MCF7) of the same compound?
Answer: The growth at 0.1 µM was 51%.

Question: What about the growth at 1 µM (UO-31 [1]) of the same compound?
Answer: The growth at 1 µM was 23%.

Question: What about the growth at 100 µM (HT-29 [2]) of the same compound?
Answer: The growth at 100 µM was 2%.

Question: And the CC50 (HCT-116; [14])?
Answer: The CC50 was over 100000 nM.

Question: And the GI50 (HCT-116; read-out: pGI50 (converted))?
Answer: Its GI50 is 151 nM.

Question: What about the growth at 0.1 µM (TK-10) of the same compound?
Answer: Its growth at 0.1 µM is 102%.

Question: What about the growth at 1 µM (ACHN [3]) of the same compound?
Answer: The growth at 1 µM was 9%.

Question: And the growth at 0.01 µM (ACHN [4])?
Answer: The growth at 0.01 µM was 102%.

Question: What about the growth at 100 µM (SW-620 [5]) of the same compound?
Answer: The growth at 100 µM was -23%.

Question: And the pIC50 (CCRF-CEM [6])?
Answer: The pIC50 was 6.80.

Question: And the growth at 10 µM (CCRF-CEM [7])?
Answer: The growth at 10 µM was 5%.

Question: What about the growth at 1 µM (MOLT-4) of the same compound?
Answer: The growth at 1 µM was 11%.

Question: What about the pIC50 [8] of the same compound?
Answer: The pIC50 was over 8.89.

Question: And the TGI (Malme-3M; read-out: TGI)?
Answer: Its TGI is 1810 nM.

Question: And the GI50 (Malme-3M; read-out: pGI50 (converted))?
Answer: Its GI50 is 363 nM.

Question: And the CC50 (Malme-3M; [15])?
Answer: Its CC50 is over 100000 nM.

Question: And the TGI (Malme-3M; read-out: pTGI (converted))?
Answer: Its TGI is 1820 nM.

Question: And the TGI (HT-29 [9]; read-out: TGI)?
Answer: Its TGI is over 100000 nM.

Question: And the GI50 (HT-29 [9]; read-out: pGI50 (converted))?
Answer: The GI50 was 209 nM.

Question: And the CC50 (HT-29 [9]; [15])?
Answer: The CC50 was over 100000 nM.

Question: And the TGI (HT-29 [9]; read-out: pTGI (converted))?
Answer: The TGI was over 100000 nM.

Question: What about the growth at 0.01 µM (HOP-62) of the same compound?
Answer: Its growth at 0.01 µM is 90%.

Question: What about the CC50 (SF-539; [14]) of the same compound?
Answer: The CC50 was over 100000 nM.

Question: What about the TGI (SF-539; read-out: TGI) of the same compound?
Answer: Its TGI is 5290 nM.

Question: What about the GI50 (SF-539; read-out: pGI50 (converted)) of the same compound?
Answer: Its GI50 is 1320 nM.

Question: And the TGI (SF-539; read-out: pTGI (converted))?
Answer: The TGI was 5250 nM.

Question: And the growth at 1 µM (HT-29 [10])?
Answer: The growth at 1 µM was 11%.

Question: And the GI50 (ACHN [11])?
Answer: Its GI50 is 240 nM.

Question: And the CC50 (ACHN [11]; [14])?
Answer: Its CC50 is over 100000 nM.

Question: What about the TGI (ACHN [11]; read-out: TGI) of the same compound?
Answer: The TGI was over 100000 nM.

Question: And the TGI (ACHN [11]; read-out: pTGI (converted))?
Answer: Its TGI is over 100000 nM.

Question: And the growth at 0.01 µM (SW-620 [12])?
Answer: Its growth at 0.01 µM is 97%.

Question: And the growth at 0.01 µM (M14)?
Answer: Its growth at 0.01 µM is 101%.

Question: What about the GI50 (NCI-H522; read-out: GI50) of the same compound?
Answer: Its GI50 is 180 nM.

Question: What about the CC50 (NCI-H522; [14]) of the same compound?
Answer: The CC50 was over 100000 nM.

Question: And the TGI (NCI-H522; read-out: TGI)?
Answer: The TGI was 929 nM.

Question: What about the GI50 (NCI-H522; read-out: pGI50 (converted)) of the same compound?
Answer: Its GI50 is 178 nM.

Question: What about the TGI (NCI-H522; read-out: pTGI (converted)) of the same compound?
Answer: Its TGI is 933 nM.

Question: What about the growth at 1 µM (SK-MEL-28) of the same compound?
Answer: Its growth at 1 µM is 72%.

Question: And the growth at 0.1 µM (UO-31 [13])?
Answer: The growth at 0.1 µM was 104%.

Question: What about the growth at 100 µM (IGROV-1) of the same compound?
Answer: Its growth at 100 µM is -38%.

Question: And the growth at 1 µM (RXF 393)?
Answer: Its growth at 1 µM is 42%.

Question: And the growth at 0.01 µM (UACC-257)?
Answer: The growth at 0.01 µM was 91%.

Question: And the TGI (UACC-62; read-out: TGI)?
Answer: The TGI was 1470 nM.

Question: What about the GI50 (UACC-62; read-out: pGI50 (converted)) of the same compound?
Answer: The GI50 was 331 nM.

Question: And the CC50 (UACC-62; [15])?
Answer: The CC50 was 7240 nM.

Question: And the TGI (UACC-62; read-out: pTGI (converted))?
Answer: The TGI was 1480 nM.

Question: What about the growth at 0.01 µM (HCT-15) of the same compound?
Answer: Its growth at 0.01 µM is 97%.

Question: What about the growth at 1 µM (K562) of the same compound?
Answer: Its growth at 1 µM is 16%.

Question: And the growth at 0.1 µM (RPMI-8226)?
Answer: The growth at 0.1 µM was 76%.
